Experimental data collected from several papers.
Lines come from different studies, so protocols differ.

SMILES | species | matrix | route | dose | setting | Cmax
COC1=CC(c2ccc[nH]2)=N/C1=C\c1[nH]c(Cc2ccc(OC(F)(F)F)cc2)cc1Cc1ccc(OC(F)(F)F)cc1 | male CD-1 mouse | liver | oral | 40 mg/kg | single dose | 20300 ng/mL
Cc1ncsc1-c1ccc([C@H](C)NC(=O)[C@@H]2C[C@@H](O)CN2C(=O)[C@@H](NC(=O)CCc2ccc(C#Cc3ccc(C(=O)NCCCn4cc(-c5ccc6c(c5)CCN6C(=O)Cc5cccc(OC(F)(F)F)c5)c5c(N)ncnc54)cc3)cn2)C(C)(C)C)cc1 | male C57BL/6 mouse | plasma | intravenous | 1 mg/kg | – | 11900 ng/mL
COC1=CC(c2ccc[nH]2)=N/C1=C\c1cc(Cc2ccc(OC(F)(F)F)cc2)c(C)[nH]1.Cl | male CD-1 mouse | liver | oral | 40 mg/kg | single dose | 2660 ng/mL
Cc1ccc(OCC(=O)N[C@@H](Cc2c[nH]c3ccccc23)C(=O)OC(C)C)cc1 | male Sprague-Dawley mouse | plasma | oral | 20 mg/kg | – | 2560 ng/mL
OCc1ccc(-c2nn(Cc3ccccc3)c3ccccc23)o1 | male CD-1 mouse | plasma | oral | 10 mg/kg | – | 220 ng/mL
O=C1CCC(N2Cc3cc(C4CCN(Cc5ccccc5)CC4)ccc3C2=O)C(=O)N1 (centres unmarked) | male CD-1 mouse | plasma | intravenous | 1 mg/kg | – | 204 ng/mL
COCC(=O)N1CCc2[nH]c3c(Cl)c(Cl)ccc3c2[C@@H]1C | C57BL/6 mouse | blood | oral | 20 mg/kg | – | 3470 nM
Cc1nc2ccc(OCc3ccc(C(F)(F)F)cc3)cc2[nH]1 | male BALB/c mouse | plasma | oral | 10 mg/kg | – | 5890 ng/mL
CN(C)C(=O)c1cc2cnc(Nc3ccc(-c4ccc5c(=O)cc(N6CCOCC6)oc5c4)cc3)nc2n1C1CCCC1 | BALB/c mouse | plasma | oral | 20 mg/kg | – | 1440 ng/mL
OCc1nc2ccc(NCc3ccc(C(F)(F)F)cc3)cc2[nH]1 | male BALB/c mouse | plasma | intravenous | 1 mg/kg | – | 378 ng/mL
Cc1cc(-c2ccnc3[nH]cc(F)c23)cc(F)c1[C@@]1(O)[C@H](C)CN(C(=O)CN)C[C@@H]1C | male CD-1 mouse | plasma | oral | 3 mg/kg | – | 1260 ng/mL
NCc1ccc(-c2nn(Cc3ccncc3)c3ccccc23)o1 | male CD-1 mouse | plasma | intraperitoneal | 30 mg/kg | – | 1150 ng/mL
COc1cccc2c(N3CCC(CCP(=O)(O)O)CC3)ncnc12 | female BALB/c mouse | serum | subcutaneous | 50 mg/kg | tumour-bearing | 23000 ng/mL
Cc1cc(-c2ccnc3[nH]cc(F)c23)cc(F)c1[C@@]1(O)[C@H](C)CN(C2CCS(=O)(=O)CC2)C[C@@H]1C | male CD-1 mouse | plasma | intravenous | 1 mg/kg | – | 1620 ng/mL
CC[C@H](C)[C@H](NC(=O)[C@H](CCC(=O)O)NC(=O)[C@H](CO)NC(=O)[C@@H](NC(=O)[C@@H](N)CO)C(C)C)C(=O)N[C@@H](CCC(N)=O)C(=O)N[C@@H](CC(C)C)C(=O)N[C@@H](CCSC)C(=O)N[C@@H](Cc1cnc[nH]1)C(=O)N[C@@H](CC(N)=O)C(=O)N[C@@H](CC(C)C)C(=O)NCC(=O)N[C@@H](CCCCN)C(=O)N[C@@H](Cc1cnc[nH]1)C(=O)N[C@@H](CC(C)C)C(=O)N[C@@H](CC(N)=O)C(=O)N[C@@H](CO)C(=O)N[C@@H](CCSC)C(=O)N[C@@H](CCC(=O)O)C(=O)N[C@@H](CCCNC(=N)N)C(=O)N[C@H](C(=O)N[C@@H](CCC(=O)O)C(=O)N[C@@H](Cc1c[nH]c2ccccc12)C(=O)N[C@@H](CC(C)C)C(=O)N[C@@H](CCCNC(=N)N)C(=O)N[C@@H](CCCCN)C(=O)N[C@@H](CCCCN)C(=O)N[C@@H](CC(C)C)C(=O)N[C@@H](CCC(N)=O)C(=O)N[C@@H](CC(=O)O)C(=O)N[C@H](C(=O)N[C@@H](Cc1cnc[nH]1)C(=O)N[C@@H](CC(N)=O)C(=O)N[C@@H](Cc1ccccc1)C(N)=O)C(C)C)C(C)C | female CD-1 mouse | serum | intravenous | 10 nmol/kg | – | 8 nM
Cc1ncsc1-c1ccc([C@H](C)NC(=O)[C@@H]2C[C@@H](O)CN2C(=O)[C@@H](NC(=O)CCCCCCCCC(=O)N2CCC(n3cc(-c4ccc5c(c4)CCN5C(=O)Cc4cccc(OC(F)(F)F)c4)c4c(N)ncnc43)CC2)C(C)(C)C)cc1 | male C57BL/6 mouse | plasma | intravenous | 1 mg/kg | – | 3420 ng/mL
CC(C)(C)c1sc2ncnc(Oc3c(F)cccc3OC(F)(F)F)c2c1-c1ccc(Cl)cc1 | mouse | plasma | intravenous | 1 mg/kg | single dose | 2560 ng/mL
CCOC(=O)c1c(NC(=O)CNC(C)C)sc2c1CCCCC2 | male mouse | plasma | intraperitoneal | 5 mg/kg | single dose | 193 ng/mL
NCc1ccc(-c2nn(Cc3ccccc3)c3ccccc23)o1 | male CD-1 mouse | plasma | oral | 10 mg/kg | – | 395 ng/mL
Cc1ncsc1-c1ccc([C@H](C)NC(=O)[C@@H]2C[C@@H](O)CN2C(=O)[C@@H](NC(=O)CCCCCCCCCCC(=O)NCCCn2cc(-c3ccc4c(c3)CCN4C(=O)Cc3cccc(OC(F)(F)F)c3)c3c(N)ncnc32)C(C)(C)C)cc1 | mouse | plasma | intravenous | 1 mg/kg | – | 2330 ng/mL
